According to ChEMBL document CHEMBL1148008, “Antimicrobial and cytotoxic activity of agelasine and agelasimine analogs” (Bioorg Med Chem, 2007):
pIC50: −log10 of the molar value. Converted amounts (≈) assume the structure as drawn.

Experiments:
[1] = Cytotoxicity against RPMI 8226/s cells; type: functional, cell-based; conditions: Homo sapiens, RPMI8226/S
Method in brief: (§1)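 Fluorometric microculture cytotoxicity assay (FMCA) read-out; IC50 values reported.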

[2] = tested on: U-937/GTB; test: Cytotoxicity against U937 GTB cells; type: functional, cell-based; conditions: Homo sapiens; method in brief: as §1
[3] = Cytotoxicity against CEM/s cells; type: functional, cell-based; conditions: Homo sapiens; method in brief: as §1
[4] = tested on: ACHN; test: Cytotoxicity against ACHN cells; type: functional, cell-based; conditions: Homo sapiens; method in brief: as §1
[5] = tested on: Mycobacterium tuberculosis; test: Antimicrobial activity against Mycobacterium tuberculosis at 6.25 ug/mL after 20 hrs by broth microdilution method; type: functional
[6] = tested on: Staphylococcus aureus; test: Antibacterial activity against Staphylococcus aureus ATCC 25923 after 20 hrs by broth microdilution method; type: functional
Method in brief: (§2)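 Strains grown 24 h at 35 °C on tryptone-soya agar. Colonies suspended in saline to 0.5 McFarland, then diluted 1:10 in Mueller-Hinton broth (~10⁷ CFU/mL). Inoculum added to twofold dilutions in broth (final 0.125–32 µg/mL) in triplicate. Incubated aerobically at 35 °C for 20 h. MIC is the lowest concentration giving complete growth inhibition. Repeated at least once; gentamycin/streptomycin served as QC.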

[7] = tested on: Escherichia coli; test: Antibacterial activity against Escherichia coli ATCC 25922 after 20 hrs by broth microdilution method; type: functional; conditions: ATCC 25922, 20 h; method in brief: as §2

Molecule | pIC50 [1] | pIC50 [2] | pIC50 [3] | pIC50 [4] | inhibition at 6.25 µg/mL [5] [%] | MIC ([6]; ATCC 25923, 20 h) [µg/mL] | MIC [7] [µg/mL] | MIC [6] [µg/mL]
CC(=O)O[C@H]1C(=O)[C@@]2(C)[C@H]([C@H](OC(=O)c3ccccc3)[C@]3(O)C[C@H](OC(=O)[C@H](O)[C@@H](NC(=O)c4ccccc4)c4ccccc4)C(C)=C1C3(C)C)[C@]1(OC(C)=O)CO[C@@H]1C[C@@H]2O [PACLITAXEL] | 8.15 | 8.23 | 8.15 | 4.50 | – | – | – | –
Cn1c[n+](Cc2ccccc2)c2ccccc21 | – | – | – | – | 19 | – | – | –
CO/N=c1\[nH]cnc2c1[n+](C/C=C(\C)CCC=C(C)C)cn2C | 4.74 | 4.76 | 4.56 | < 4.10 | – | > 32 | > 32 | –
CC(C)=CCC/C(C)=C/CC/C(C)=C/CC/C(C)=C/Cn1cnc2nc[nH]/c(=N\OCc3ccccc3)c21 | 4.96 | 4.95 | 4.69 | 4.56 | 40 | > 32 | > 32 | –
C=CC[n+]1cn(C)c2nc[nH]/c(=N\OC)c21 | < 4.10 | < 4.10 | < 4.10 | < 4.10 | – | > 32 | > 32 | –
GENTAMICIN | – | – | – | – | – | – | – | 0.1
Cn1cnc(=N)c2c1ncn2Cc1ccccc1 | – | – | – | – | 0 | – | – | –
Cn1c[n+](Cc2ccccc2)c2/c(=N/OCc3ccccc3)[nH]cnc21 | – | – | – | – | 0 | – | – | –
CO/N=c1\[nH]cnc2c1[n+](Cc1ccccc1)cn2C | < 4.10 | < 4.10 | < 4.10 | < 4.10 | 4 | > 32 | > 32 | –
Cn1cc[n+](Cc2ccccc2)c1 | – | – | – | – | 19 | – | – | –
COc1cccc2c1C(=O)c1c(O)c3c(c(O)c1C2=O)C[C@@](O)(C(=O)CO)C[C@@H]3O[C@H]1C[C@H](N)[C@H](O)[C@H](C)O1 [DOXORUBICIN] | 6.89 | 6.96 | 6.74 | 4.85 | – | – | – | –
CC(C)=CCC/C(C)=C/CC/C(C)=C/CC/C(C)=C/Cn1cnc2ncnc(Cl)c21 | 5.28 | 5.29 | 5.17 | 5.17 | 33 | > 32 | > 32 | –
C/C(=C\C[n+]1cn(C)c2nc[nH]/c(=N\OCc3ccccc3)c21)CCCC(C)CCCC(C)CCCC(C)C (stereo not drawn) | 5.15 | 4.97 | 5.20 | 4.69 | 72 | > 32 | > 32 | –
CC(C)=CCC/C(C)=C/CC/C(C)=C/CC/C(C)=C/C[n+]1cn(CCC#N)c2nc[nH]/c(=N\OCc3ccccc3)c21 | 5.02 | 4.62 | 4.72 | 4.41 | 86 | > 32 | > 32 | –
CO/N=c1\[nH]cnc2c1[n+](C/C=C(\C)CCCC(C)CCCC(C)CCCC(C)C)cn2C (stereo not drawn) | 5.43 | 5.27 | 5.10 | 4.77 | 56 | > 32 | > 32 | –
CC(C)=CCC/C(C)=C/CC/C(C)=C/CC/C(C)=C/Cn1cnc2c1C(=N)NCN2C | 4.74 | < 4.10 | 4.66 | < 4.10 | 99 | 8 (≈ 18.9 µM) | 16 (≈ 37.8 µM) | –
Cn1c[n+](Cc2ccccc2)c2/c(=N/OC(C)(C)C)[nH]cnc21 | – | – | – | – | 53 | – | – | –
CC(C)=CCC/C(C)=C\CC/C(C)=C/C[n+]1cn(C)c2ncnc(N)c21.[Cl-] | – | – | – | – | 8 | 32 | > 32 | –
CO/N=c1\[nH]cnc2c1[n+](C/C=C(\C)CC/C=C(\C)CCC1CCCCC1)cn2C | – | – | – | – | – | 6 | 16 | –
Cn1cnc2c(N)[n+](Cc3ccccc3)cnc21.[Br-] | – | – | – | – | 0 | > 32 | > 32 | –
